Screening results (PubChem BioAssay)
CHOP UPR activ = apoptotic UPR (CHOP) activation; CHO-CHOP luciferase reporter, luminescence; percent of tunicamycin response over DMSO baseline; activation, % at 10 µM; actives 0.34% (n = 330,000); AID 449763;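 active = at 10 µM dose, activation of 40% or more, normalized to positive control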;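 note: 100% = tunicamycin at 10 µg/mL and 0% = DMSO alone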
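Test system: CHO-CHOP cells, stable luciferase reporter of PERK-eIF2a-CHOP signalling | Quantity: 500 CHO-CHOP cells per well | Buffer or medium: F12 plus 10% serum | Compound dosing: 10 µM single point, 0.5% DMSO | Schedule: 6 h compound treatment, 37 °C | Signal: Luciferase luminescence | Control set: Tunicamycin high control, DMSO low control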
XBP1 UPR activ = adaptive UPR (XBP1) activation | AID 463104 | activation, % at 20 µM | actives 0.33% (n = 330,000) | CHO-XBP1 luciferase reporter, IRE1-XBP1 UPR activation, luminescence; percent of tunicamycin response, DMSO as zero;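 active = versus positive control, 20 µM dose yields 30% or more activation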;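 note: 100% = tunicamycin at 10 µg/mL and 0% = DMSO only wells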
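Assay system: CHO-XBP1 luciferase reporter cells; Schedule: 6 h treatment, 37 °C; Detection: glow luminescence from Steady-Glo reagent; Benchmarks: high control tunicamycin 10 µg/mL final, low control DMSO vehicle only.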
TIM10 inh = inhibits growth of TIM10 yeast strain; S. cerevisiae TIM10 strain growth, BacTiter-Glo luminescence, 24 h; inhibition, % at 10 µM; actives 1.4% (n = 330,000);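 active = inhibition of 40% or more at the single tested concentration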;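 note: wild-type TIM10 isogenic control strain grown at permissive 25 °C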
tim10-1 inh = growth inhibitors of tim10-1 mutant yeast. actives 2.2% (n = 330,000). S. cerevisiae tim10-1 ts strain growth, BacTiter-Glo, 24 h. inhibition, % at 20 µM;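 active = inhibition of at least 40%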;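 note: mutant grown at 25 °C; 0% = DMSO wells with yeast and 100% = wells holding no yeast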
tim23-1 inh = growth inhibitors of tim23-1 mutant yeast; AID 463212; actives 1.3% (n = 330,000); inhibition, % at 20 µM; S. cerevisiae tim23-1 growth, BacTiter-Glo luminescence, 24 h;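 active = growth inhibition of the mutant yeast at or above 50%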;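 note: temperature-sensitive mutant grown at 25 °C; plate controls were DMSO-treated mutant yeast for no effect and medium wells lacking yeast for full effect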
tim10-1 conf = tim10-1 yeast growth inhibition, confirmed; shares compounds with tim10-1 inh; S. cerevisiae tim10-1 ts strain growth, BacTiter-Glo, 24 h; inhibition, % at 20 µM; actives 56% (n = 7,400);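 active = inhibition of yeast growth at or above a set limit in either of two repeat tests at 20 µM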;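 note: tim10-1 mutant grown at permissive 25 °C to find synthetic lethal compounds; 0% = DMSO yeast wells and 100% = medium wells without yeast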
Numbers without * were called inactive; nt = no result shown. Sampled rows, rich in hits. Any-hit rate of the full collection: about 3.9%.

SMILES	CHOP UPR activ	XBP1 UPR activ	TIM10 inh	tim10-1 inh	tim23-1 inh	tim10-1 conf
CC(C)C(OC(=O)c1cc2sccc2n1C)C(=O)NCC1CCCO1 (configuration not stated)	-0.3	-4.6	3.4	10.4	15.7	nt
CCOC(=O)c1sc2nc3c(cc2c1N)COC(C)(CC)C3 (configuration not stated)	1.8	0.5	34.2	42.8*	30.7	27.6
COc1ccc(C2=NN(C(=O)CCCC(=O)O)C(c3cn(-c4ccccc4)nc3-c3ccccc3)C2)cc1 (configuration not stated)	-1.1	-0.7	19.7	6.0	-24.8	nt
Cc1oc2c(Cl)c(Cl)c(O)c(CN(C)C)c2c1C(=O)c1ccc(Cl)cc1	0.0	-0.9	37.7	48.7*	45.2	52.8*
CCCCNC(=S)Nc1ccccc1Cc1ccccc1	-1.5	-2.2	23.2	40.7*	7.9	23.7
COc1ccc(CNC(=S)NC2CCCC2)cc1	-0.3	-1.4	15.2	7.5	12.3	nt
N/C(=N\OC(=O)c1ccccc1Cl)c1cccc([N+](=O)[O-])c1	3.6	-4.7	27.7	50.1*	23.3	65.8*
CC1(C)CC2CC(C)(CN2S(=O)(=O)c2cccc(N)c2)C1 (configuration not stated)	-0.5	-0.7	34.8	48.4*	26.5	38.6*
CCOc1ccc(/C(O)=C2/C(=O)C(=O)N(CCCN3CCOCC3)C2c2ccc(C)cc2)cc1C (configuration not stated)	-0.9	-3.9	3.0	-2.2	8.6	nt
O=C(Cc1ccc(S(=O)(=O)N2CCCCC2)cc1)NCc1ccc(Cl)cc1	0.6	-2.0	15.3	13.9	34.3	nt
Cc1ccc(-n2ncc3c2CC(C)(C)CC3NC(=O)c2ccccn2)cc1 (configuration not stated)	5.3	-1.2	13.4	53.4*	49.2	12.3
COc1ccc(-c2oc3ncnc(NCCCN4CCOCC4)c3c2-c2ccc(OC)cc2)cc1	-1.9	3.8	29.0	41.1*	48.2	23.4
COc1cc(-c2nc(-c3cccc(C(F)(F)F)c3)no2)cc(OC)c1OC	0.7	0.9	35.3	41.3*	10.3	31.3*
COc1cc(-c2nc(-c3ccc(NC(=O)c4ccc(Br)o4)cc3)no2)cc(OC)c1OC	4.3	6.5	12.5	32.4	16.2	nt
CC1CCCC(NC(=O)CSc2nncs2)C1C (configuration not stated)	-2.2	-0.6	4.6	-5.7	4.7	nt
CSCCC(NC(=O)c1ccco1)C(=O)NC1CCC(C)CC1 (configuration not stated)	5.2	1.2	13.3	20.6	22.5	nt
O=C(Nc1ccnn1C1CCN(Cc2ccccc2F)CC1)C1CCCC1	-0.1	-0.5	4.8	-6.4	3.0	nt
C[C@@H]1CC=C[C@H]2[C@H]1C(=O)N(Cc1ccccc1)[C@H]2c1ccc(-c2ccoc2)cc1F	0.2	0.0	30.2	41.2*	49.8	36.0*
O=C(OCc1cnc(Cl)s1)c1ccccc1Cl	2.5	2.7	-7.7	-7.8	-6.1	nt
COC(=O)c1ccc(-n2c(C)cc(C(=O)CSc3cccc[n+]3[O-])c2C)cc1	1.9	-1.5	15.8	14.3	33.2	nt
CC(=O)NC(Cc1ccc(F)cc1)C(=O)NC1CCN(C(=O)Nc2ccccc2C)CC1 (configuration not stated)	0.0	2.3	-15.6	7.0	14.2	nt
CSc1nsc(/C=C/Nc2ccc(F)cc2F)c1C#N	1.0	-1.1	27.9	46.5*	32.0	40.6*
Cc1[nH][nH]c(=O)c1C(c1c(C)[nH][nH]c1=O)c1cn(Cc2cccc3ccccc23)c2ccccc12	5.6	13.2	10.5	48.2*	49.4	33.3*
COc1ccc(CNC(=S)N/N=C/c2ccc(O)c(OC)c2)cc1	0.5	0.1	38.2	1.6	31.5	nt
CN(C(=O)c1cccc(NC(=O)c2cccs2)c1)c1ccccc1	1.0	-3.4	20.5	32.6	33.7	nt
CS(=O)(=O)c1ccccc1-c1nc(-c2ccc(C(F)(F)F)cc2)no1	3.8	1.8	28.3	40.1*	44.4	20.4
Cc1cccc(NC(=S)NCc2ccc3c(c2)OCO3)c1	-3.4	-0.5	14.1	23.0	35.7	nt
CCC1CCCCN1CCCNC(=O)CCC(=O)N1CCOc2ccccc21 (configuration not stated)	-1.5	1.9	-1.1	-12.3	-7.1	nt
COc1ccc(-c2nc(N3CCCCCC3)sc2C(=O)c2ccccc2)cc1	-1.4	0.6	20.5	28.0	27.8	nt
O=C(CCNc1ccc(F)cc1)c1cccc([N+](=O)[O-])c1	2.2	-2.3	15.4	40.3*	12.8	43.0*
